The values that follow come from ChEMBL document CHEMBL1130120, “N-arylpiperazinyl-N'-propylamino derivatives of heteroaryl amides as functional uroselective alpha 1-adrenoceptor antagonists” (J Med Chem, 1997).

The target in test [1] is T1, Alpha-1D adrenergic receptor (Rattus norvegicus, UniProt P23944).
T1 sequence (P23944 whole entry): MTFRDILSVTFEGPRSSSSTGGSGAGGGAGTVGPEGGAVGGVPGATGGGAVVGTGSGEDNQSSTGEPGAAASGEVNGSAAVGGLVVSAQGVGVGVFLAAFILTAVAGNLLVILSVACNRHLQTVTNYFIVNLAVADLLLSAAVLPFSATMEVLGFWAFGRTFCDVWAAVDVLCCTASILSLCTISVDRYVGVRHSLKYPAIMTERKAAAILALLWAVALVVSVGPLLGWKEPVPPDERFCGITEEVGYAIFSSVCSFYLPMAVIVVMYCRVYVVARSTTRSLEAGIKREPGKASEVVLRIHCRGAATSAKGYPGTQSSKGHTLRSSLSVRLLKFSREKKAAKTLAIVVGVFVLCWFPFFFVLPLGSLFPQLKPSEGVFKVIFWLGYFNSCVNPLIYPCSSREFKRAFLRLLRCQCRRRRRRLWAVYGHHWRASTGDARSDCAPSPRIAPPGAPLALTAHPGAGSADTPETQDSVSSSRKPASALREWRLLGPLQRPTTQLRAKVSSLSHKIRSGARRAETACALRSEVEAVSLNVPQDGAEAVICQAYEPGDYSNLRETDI
Put plainly: Antagonistic activity against rat aorta for affinity estimates representative of the Alpha-1D adrenergic receptor. The class given is functional, tissue-based. The note with it: read-out: pA2 (converted). A digest of the protocol:
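Isolated smooth-muscle tissue with cumulative norepinephrine concentration–effect curves (rat aorta, human lower urinary tract). Affinity obtained by full Schild regression for some antagonists. […] Competitive, reversible interaction at a single subtype assumed.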

The target in test [2] is T2, Alpha-1A adrenergic receptor (Oryctolagus cuniculus, UniProt O02824).
T2 sequence (O02824 whole entry): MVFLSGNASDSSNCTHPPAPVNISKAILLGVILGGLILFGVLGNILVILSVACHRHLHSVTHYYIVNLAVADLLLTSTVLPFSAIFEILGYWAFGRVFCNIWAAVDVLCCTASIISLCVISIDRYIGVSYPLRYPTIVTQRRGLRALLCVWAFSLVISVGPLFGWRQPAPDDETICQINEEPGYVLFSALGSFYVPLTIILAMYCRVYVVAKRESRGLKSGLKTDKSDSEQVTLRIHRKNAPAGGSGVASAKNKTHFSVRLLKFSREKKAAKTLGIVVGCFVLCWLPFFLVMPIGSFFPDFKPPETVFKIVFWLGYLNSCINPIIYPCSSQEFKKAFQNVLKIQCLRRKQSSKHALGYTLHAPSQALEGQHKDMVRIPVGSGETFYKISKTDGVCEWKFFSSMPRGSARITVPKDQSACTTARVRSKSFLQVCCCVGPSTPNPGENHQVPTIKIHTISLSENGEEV
Put plainly: Antagonistic activity against alpha 1A/1L receptor was assessed in a rabbit bladder neck functional assay. The note with it: read-out: pA2 (converted).

The target in test [3] is T3, Alpha-1A adrenergic receptor (Bos taurus, UniProt P18130).
T3 sequence (P18130 whole entry): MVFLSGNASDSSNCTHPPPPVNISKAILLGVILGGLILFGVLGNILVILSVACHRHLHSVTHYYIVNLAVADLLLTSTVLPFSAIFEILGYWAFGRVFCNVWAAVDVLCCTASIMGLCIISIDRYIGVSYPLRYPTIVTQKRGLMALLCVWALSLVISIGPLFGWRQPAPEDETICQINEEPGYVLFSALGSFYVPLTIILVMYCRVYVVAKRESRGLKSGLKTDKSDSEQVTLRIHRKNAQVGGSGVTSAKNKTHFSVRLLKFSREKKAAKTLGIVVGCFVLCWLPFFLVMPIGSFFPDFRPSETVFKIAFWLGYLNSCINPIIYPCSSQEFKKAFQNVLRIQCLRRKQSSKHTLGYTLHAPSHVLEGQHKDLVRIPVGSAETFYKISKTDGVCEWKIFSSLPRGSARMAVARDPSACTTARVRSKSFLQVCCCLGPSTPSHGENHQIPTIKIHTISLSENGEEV
As to the kind of experiment: In vitro for the displacement of [3H]prazosin binding to bovine Alpha-1A adrenergic receptor. For orientation: In a radioligand displacement assay an active substance lowers the binding of a labelled ligand.

Regarding `COc1cc(F)ccc1N1CCN(CCCNc2c(C(=O)N(C)C)cnc3c2nc(C)n3C)CC1`, the Kb in test [1] is 79.4 nM; in test [2], 0.631 nM.

One may read the Ki as the dissociation constant of the complex between target and ligand, obtained from inhibition or displacement. The low end stands for higher affinity, the high end for lower affinity. In the case of `Cc1cccc(C)c1N1CCN(CCCNc2ncccc2C(=O)N(C)C)CC1`, the affinity in test [3], expressed as Ki, was 7.94 nM.

Consider `COc1ccccc1N1CCN(CCCNc2ncncc2C(=O)N(C)C)CC1`, for which the Kb in test [1] was 50.1 nM; in test [2] it was 3.98 nM.

For `COc1ccccc1N1CCN(CCCNc2ccccc2C(=O)c2ccccc2)CC1`, the Kb in test [1] was 10 nM; in test [2] it was 31.6 nM.

As for `COc1ccccc1N1CCN(CCCNc2ncccc2C(=O)C2CC2)CC1`, the Kb in test [1] was 2 nM; in test [2], 0.501 nM.

Regarding `COc1ccccc1N1CCN(CCCSc2ccccc2C(=O)N(C)C)CC1`, the Kb in test [1] is 12.6 nM; in test [2], 2 nM.

Regarding `CN(C)C(=O)c1cccnc1NCCCN1CCN(c2ccccc2Cc2ccccc2)CC1`, the values for the Kb in test [1] and in test [2] were 79.4 nM and 6.31 nM, respectively.

On to `Cc1ccc(N(CC2=NCCN2)c2cccc(O)c2)cc1` [PHENTOLAMINE], for which the Kb in test [2] is 6.31 nM. Also, the affinity in test [3] corresponds to a Ki of 0.794 nM.

Turning to `CN(C)C(=O)c1cnc2ccccc2c1NCCCN1CCN(c2ccccc2OCC(F)(F)F)CC1`, the Kb in test [1] was 100 nM; in test [2], 3.98 nM.

Turning to `COc1ccccc1N1CCN(CCC(=O)Nc2ccccc2C(=O)N(C)C)CC1`, the Kb in test [1] is 63.1 nM. The Ki in test [3] is 1.58 nM.

On to `COc1cc(F)ccc1N1CCN(CCCNc2c(C(=O)N(C)C)cnc3c(C)cccc23)CC1`, for which the Kb in test [1] is 316 nM; in test [2], 7.94 nM.

Take `COc1ccccc1N1CCN(CCCNc2c(C)c(=O)n(C)c(=O)n2C)CC1`: the Kb in test [2] is 3.98 nM. Further, the Ki in test [3] is 0.501 nM.

Consider `Cc1ccc(N2CCN(CCCNc3ncccc3C(=O)N(C)C)CC2)c(-n2cccc2)c1`, for which the results for the Kb in test [1] and in test [2] were 12.6 nM and 0.02 nM, respectively.

`Cc1nn(C)c2ncc(C(=O)N(C)C)c(NCCCN3CCN(c4ccc(F)cc4-c4ncco4)CC3)c12`: the figures for the Kb in test [1] and in test [2] were 200 nM and 0.126 nM, respectively.

Regarding `COc1ccccc1N1CCN(CCCNc2ncc(C#N)cc2C(=O)N(C)C)CC1`, the Kb in test [1] is 20 nM; in test [2] it was 0.794 nM.

Take `CN(C)C(=O)c1cccnc1NCCCN1CCN(c2ccccc2OCC(F)(F)F)CC1`: the results for the Kb in test [1] and in test [2] were 15.8 nM and 0.1 nM, respectively.

Regarding `CC(C)c1ccccc1N1CCN(CCCNc2ncccc2C(=O)N(C)C)CC1`, the Kb in test [1] was 63.1 nM; in test [2], 0.398 nM.

Turning to `Cc1cnccc1N1CCN(CCCNc2ncccc2C(=O)N(C)C)CC1`, the Kb in test [2] was 200 nM.

Regarding `CNC(=O)c1cccnc1NCCCN1CCN(c2ccccc2OC)CC1`, the values for the Kb in test [1] and in test [2] were 3.16 nM and 1 nM, respectively.

Turning to `COc1ccccc1N1CCN(CCCNc2ncccc2C(N)=O)CC1`, in test [1], the Kb is 10 nM. Further, the inhibition constant Ki in test [3] was 0.126 nM.

`CN(C)C(=O)c1cccnc1NCCCN1CCN(c2ccccc2O)CC1`: the Kb in test [1] was 63.1 nM; in test [2] it was 5.01 nM.

`CN(C)C(=O)c1cccnc1NCCCN1CCN(c2ccccc2C(F)(F)F)CC1`: the Kb in test [1] was 316 nM; in test [2], 12.6 nM.

On to `COc1cc(F)ccc1N1CCN(CCCNc2c(C(=O)N(C)C)c[nH]c3c(Cl)cn[n+]2-3)CC1`, for which the Kb in test [1] is 158 nM; in test [2], 0.794 nM.

In the case of `CCOc1ccccc1N1CCN(CCCNc2ncccc2C(=O)N(C)C)CC1`, the Kb in test [1] is 7.94 nM; in test [2], 0.501 nM.

As for `COc1ccccc1N1CCN(CCCNc2ccc(C(=O)N(C)C)cn2)CC1`, the figures for the Kb in test [1] and in test [2] were 31.6 nM and 25.1 nM, respectively.

For `COc1cc(F)ccc1N1CCN(CCCNc2c(C(=O)N(C)C)cnc3c(C(N)=O)cccc23)CC1`, the Kb in test [1] is 158 nM; in test [2], 0.501 nM.

Turning to `COc1cc(F)ccc1N1CCN(CCCNc2c(C(=O)N(C)C)cnc3c(C#N)cccc23)CC1`, the results for the Kb in test [1] and in test [2] were 398 nM and 1.26 nM, respectively.

For `COc1ccc(N2CCN(CCCNc3ncccc3C(=O)N(C)C)CC2)c(OC)c1`, the Kb in test [1] is 1000 nM; in test [2], 31.6 nM.

In the case of `CN(C)C(=O)c1cccnc1NCCCN1CCN(c2ccccc2C2CC2)CC1`, the Kb in test [1] is 63.1 nM; in test [2] it was 0.631 nM.

With `CCOc1ccccc1OCCNC1CCN(c2ncccc2C(=O)N(C)C)CC1`, the Kb in test [1] is 15.8 nM. The compound also had a Ki in test [3] of 3.16 nM.

Regarding `COc1cc(F)ccc1N1CCN(CCCNc2c(C(=O)N(C)C)c[nH]c3ccn[n+]2-3)CC1`, the Kb in test [1] was 100 nM; in test [2], 0.631 nM.

As for `CNC(=O)c1cnc2c(c(C)nn2C)c1NCCCN1CCN(c2ccccc2OCC(F)(F)F)CC1`, the Kb in test [1] was 3.98 nM; in test [2] it was 0.1 nM.

As to `COc1ccccc1N1CCN(CCCNc2ncccc2C(=O)C(C)(C)C)CC1`, the Kb in test [1] is 6.31 nM. Besides, the Ki in test [3] was 0.398 nM.

For `COc1ccccc1N1CCN(CCCOc2ccccc2C(=O)N(C)C)CC1`, the values for the Kb in test [1] and in test [2] were 31.6 nM and 3.98 nM, respectively.

On to `CN(C)C(=O)c1cccnc1NCCCN1CCN(c2ccccc2OC(F)(F)F)CC1`, for which the values for the Kb in test [1] and in test [2] were 100 nM and 3.16 nM, respectively.

Regarding `COc1cc(O)ccc1N1CCN(CCCNc2ncccc2C(=O)N(C)C)CC1`, the Kb in test [1] is 79.4 nM; in test [2], 12.6 nM.

As to `CN(C)C(=O)c1cccnc1N1CCC(NCCOc2ccccc2-c2cncnc2)CC1`, the Kb in test [1] is 2510 nM; in test [2] it was 20 nM.

Regarding `CN(C)C(=O)c1cccnc1NCCCN1CCN(c2ccccc2C#N)CC1`, the Kb in test [1] is 10 nM; in test [2], 2 nM.

As for `CN(C)C(=O)c1cccnc1NCCCN1CCN(c2ccccc2OCC(C)(C)C)CC1`, in test [1], the Kb was 50.1 nM. Affinity in test [3] was put at a Ki of 0.794 nM.

Regarding `COc1ccccc1N1CCN(CCCNc2ncc(O)cc2C(=O)N(C)C)CC1`, the Kb in test [1] was 10 nM; in test [2] it was 2 nM.

Turning to `COc1ccccc1N1CCN(CCCNc2cccc(C)c2C(=O)N(C)C)CC1`, the Kb in test [1] is 63.1 nM; in test [2], 3.16 nM.

Take `Cc1noc2ncc(C(=O)N(C)C)c(NCCCN3CCN(c4ccccc4OCC(F)(F)F)CC3)c12`: the figures for the Kb in test [1] and in test [2] were 79.4 nM and 1.58 nM, respectively.

Take `CN(C)C(=O)c1cnc2c(Cl)cccc2c1NCCCN1CCN(c2ccccc2OCC(F)(F)F)CC1`: the Kb was 126 nM in test [1] and 0.794 nM in test [2].

Take `COc1cc(F)ccc1N1CCN(CCCNc2c(C(=O)N(C)C)cnc3nc(C)ccc23)CC1`: the Kb in test [1] was 631 nM; in test [2], 1.26 nM.

As to `COc1cc(C)ccc1N1CCN(CCCNc2ncccc2C(=O)N(C)C)CC1`, the Kb in test [1] was 39.8 nM; in test [2], 0.794 nM.

Take `CN(C)C(=O)c1cnc2c(c(C(C)(C)C)nn2C)c1NCCCN1CCN(c2ccccc2OCC(F)(F)F)CC1`: the Kb in test [1] is 63.1 nM; in test [2], 2.51 nM.

In the case of `CSc1ccccc1N1CCN(CCCNc2ncccc2C(=O)N(C)C)CC1`, the Kb in test [1] is 31.6 nM; in test [2], 0.631 nM.

With `COc1ccccc1N1CCN(CCCNc2ccc(C)cc2C(=O)N(C)C)CC1`, the Kb in test [1] is 20 nM; in test [2] it was 0.501 nM.

For `CN(C)C(=O)c1cccnc1NCCCN1CCN(c2ccccc2-c2ncco2)CC1`, the Kb in test [1] was 25.1 nM; in test [2], 0.316 nM.

Turning to `CCCc1ccccc1N1CCN(CCCNc2ncccc2C(=O)N(C)C)CC1`, the Kb in test [1] is 31.6 nM; in test [2], 0.2 nM.

Turning to `COc1ccccc1N1CCN(CCCNc2ncccc2C(=O)N2CCCC2)CC1`, the Kb in test [1] is 20 nM. Moreover, the affinity in test [3] corresponds to a Ki of 0.794 nM.

Turning to `COc1ccccc1N1CCN(CCCNc2ccncc2C(=O)N(C(C)C)C(C)C)CC1`, the Kb in test [1] is 251 nM. The same compound showed a Ki in test [3] of 1.58 nM.
